Experimental data reported in ChEMBL document CHEMBL1134147, “3-Arylpiperidines as potentiators of existing antibacterial agents” (Bioorg Med Chem Lett, 2001).
In brackets after ≈: the same amount, converted by molar mass. Residues, ends and D or L forms follow the SMILES beside them. *: point of attachment. βNA = c1ccc2cc(N*)ccc2c1

Legend:
Escherichia coli [1] = test: Antibacterial activity against Escherichia coli strain ATCC 25922; type: functional
Escherichia coli [2] = test: Inhibitory activity against accumulation of [14C]-labeled Linezolid within wild-type Escherichia coli K12 cells; type: functional, cell-based; conditions: K-12, K12
Outline: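 E. coli K12 grown at 37 °C in LB + 0.2% glucose, rinsed twice, resuspended to OD530 8.0 in 50 mM KPO4 pH 7.0, 1 mM MgSO4, 0.2% glucose. Preincubated 10 min at 37 °C, inhibitor added for 30 min, then 14C-linezolid (30 µM final) 15 min. Cells spun through an oil cushion and scintillation counted. IC50 is half-maximal accumulation relative to 100 µM CCCP control.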

Staphylococcus aureus = test: Antibacterial activity against Staphylococcus aureus strain ATCC 29213; type: functional

COc1ccccc1-c1ccc(CCC2CCCNC2)c(Cl)c1 (configuration not stated)
MIC (Escherichia coli [1]): 64 µg/mL (≈ 194 µM)
IC50 (Escherichia coli [2]): > 900 µM
MIC (Staphylococcus aureus): 32 µg/mL (≈ 97 µM)

Cl.OC1CCNC[C@@H]1Cc1cc(Br)ccc1Cl (some centres not stated)
MIC (Escherichia coli [1]): > 256 µg/mL
IC50 (Escherichia coli [2]): > 900 µM
MIC (Staphylococcus aureus): > 128 µg/mL

N#Cc1ccc(CCC2CCCNC2)cc1 (configuration not stated)
MIC (Escherichia coli [1]): > 128 µg/mL
IC50 (Escherichia coli [2]): > 900 µM
MIC (Staphylococcus aureus): > 128 µg/mL

Cl.F[C@H]1CCNC[C@@H]1Cc1cc(Br)ccc1Cl
MIC (Escherichia coli [1]): 256 µg/mL
IC50 (Escherichia coli [2]): > 900 µM
MIC (Staphylococcus aureus): > 125 µg/mL

Cl.FC1=C(Cc2cc(Br)ccc2Cl)CNCC1
MIC (Escherichia coli [1]): 128 µg/mL
IC50 (Escherichia coli [2]): 480 µM
MIC (Staphylococcus aureus): > 128 µg/mL

Cl.Clc1ccc(Br)cc1CC1=CCCNC1
MIC (Escherichia coli [1]): 256 µg/mL
IC50 (Escherichia coli [2]): 600 µM
MIC (Staphylococcus aureus): 128 µg/mL

N=C(N)NCCC[C@H](NC(=O)[C@@H](N)Cc1ccccc1)C(=O)Nc1ccc2ccccc2c1 [PABETAN] (H-Phe-Arg-βNA)
MIC (Escherichia coli [1]): 256 µg/mL (≈ 573 µM)
IC50 (Escherichia coli [2]): 730 µM

CCOc1ccc(CCC2CCCNC2)cc1 (configuration not stated)
MIC (Escherichia coli [1]): > 128 µg/mL
IC50 (Escherichia coli [2]): > 900 µM
MIC (Staphylococcus aureus): > 128 µg/mL

Clc1cccc(Cl)c1CCC1CCCNC1 (configuration not stated)
MIC (Escherichia coli [1]): > 128 µg/mL
IC50 (Escherichia coli [2]): 290 µM
MIC (Staphylococcus aureus): > 128 µg/mL

F[C@H]1CCNC[C@@H]1CCCc1cc(Br)ccc1Cl
IC50 (Escherichia coli [2]): 400 µM

Cc1ccc(C)c(CCC2CCCNC2)c1 (configuration not stated)
MIC (Escherichia coli [1]): > 128 µg/mL
IC50 (Escherichia coli [2]): > 900 µM
MIC (Staphylococcus aureus): > 128 µg/mL

Clc1ccc(Cl)c(CCC2CCCNC2)c1 (configuration not stated)
MIC (Escherichia coli [1]): 128 µg/mL (≈ 496 µM)
IC50 (Escherichia coli [2]): 195 µM
MIC (Staphylococcus aureus): 64 µg/mL (≈ 248 µM)

Cl.F[C@@H]1CCNC[C@H]1CCc1cc(Br)ccc1Cl
MIC (Escherichia coli [1]): 64 µg/mL
IC50 (Escherichia coli [2]): 90 µM
MIC (Staphylococcus aureus): 64 µg/mL

Clc1ccc(CCC2CCCNC2)cc1Cl (configuration not stated)
MIC (Escherichia coli [1]): 128 µg/mL (≈ 496 µM)
IC50 (Escherichia coli [2]): 200 µM
MIC (Staphylococcus aureus): 128 µg/mL (≈ 496 µM)

Cl.Clc1ccc(Br)cc1/C=C/C1CCCNC1 (configuration not stated)
MIC (Escherichia coli [1]): 64 µg/mL
IC50 (Escherichia coli [2]): 140 µM
MIC (Staphylococcus aureus): 32 µg/mL

FC(F)(F)c1cc(CCC2CCCNC2)cc(C(F)(F)F)c1 (configuration not stated)
MIC (Escherichia coli [1]): 64 µg/mL (≈ 197 µM)
IC50 (Escherichia coli [2]): 300 µM
MIC (Staphylococcus aureus): 64 µg/mL (≈ 197 µM)

Cl.O[C@H]1CCNC[C@@H]1Cc1cc(Br)ccc1Cl
MIC (Escherichia coli [1]): > 256 µg/mL
IC50 (Escherichia coli [2]): > 900 µM
MIC (Staphylococcus aureus): > 128 µg/mL

Cl.O=C1CCNCC1Cc1cc(Br)ccc1Cl (configuration not stated)
MIC (Escherichia coli [1]): > 256 µg/mL
IC50 (Escherichia coli [2]): > 900 µM
MIC (Staphylococcus aureus): > 128 µg/mL

Cl.Clc1ccc(Br)cc1CCC1CCCNC1 (configuration not stated)
MIC (Escherichia coli [1]): 128 µg/mL
IC50 (Escherichia coli [2]): 185 µM
MIC (Staphylococcus aureus): 64 µg/mL

c1ccc(CCC2CCCNC2)cc1 (configuration not stated)
MIC (Escherichia coli [1]): > 128 µg/mL
IC50 (Escherichia coli [2]): > 900 µM
MIC (Staphylococcus aureus): > 128 µg/mL
